Experimental data as given in the M2OR odorant receptor database.

Legend:
Conditions in all cases: stereoisomer not certain
[1] = molecular target: OR6A2 (Homo sapiens) (UniProt O95222)
Outline: (§1)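 Transient luciferase assays in mammalian cell lines were common, though methods varied by source. The values come from published papers and their supplementary material, with extra details from the original authors when needed. Responsive refers to a measured signal the original authors judged statistically different from baseline, and non-responsive (inactive) to the remainder.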

[2] = test system: OR6A2 I50V
Sequence of OR6A2 I50V (as listed by the source, stated change not applied): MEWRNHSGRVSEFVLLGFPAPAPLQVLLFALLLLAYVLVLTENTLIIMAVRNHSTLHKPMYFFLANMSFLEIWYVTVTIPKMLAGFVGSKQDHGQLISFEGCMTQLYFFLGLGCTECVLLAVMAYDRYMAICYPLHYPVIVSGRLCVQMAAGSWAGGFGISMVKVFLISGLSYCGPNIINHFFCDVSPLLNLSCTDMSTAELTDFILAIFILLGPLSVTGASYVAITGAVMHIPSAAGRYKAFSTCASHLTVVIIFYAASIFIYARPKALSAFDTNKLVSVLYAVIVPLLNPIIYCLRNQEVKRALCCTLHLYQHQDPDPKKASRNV
Outline: as §1

[3] = molecular target: OR6B1 (Homo sapiens) (UniProt O95007)
Sequence of OR6B1 (Homo sapiens) (O95007 whole entry): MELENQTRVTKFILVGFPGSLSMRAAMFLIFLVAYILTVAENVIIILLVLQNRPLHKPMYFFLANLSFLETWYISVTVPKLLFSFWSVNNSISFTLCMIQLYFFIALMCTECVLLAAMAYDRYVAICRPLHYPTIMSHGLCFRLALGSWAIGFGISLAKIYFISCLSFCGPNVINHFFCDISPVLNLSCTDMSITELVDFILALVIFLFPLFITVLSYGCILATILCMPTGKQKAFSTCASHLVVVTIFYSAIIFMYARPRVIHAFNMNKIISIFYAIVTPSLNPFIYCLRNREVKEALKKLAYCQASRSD
Outline: as §1

[4] = molecular target: OR6B2 (Homo sapiens) (UniProt Q6IFH4)
Sequence of OR6B2 (Homo sapiens) (Q6IFH4 whole entry): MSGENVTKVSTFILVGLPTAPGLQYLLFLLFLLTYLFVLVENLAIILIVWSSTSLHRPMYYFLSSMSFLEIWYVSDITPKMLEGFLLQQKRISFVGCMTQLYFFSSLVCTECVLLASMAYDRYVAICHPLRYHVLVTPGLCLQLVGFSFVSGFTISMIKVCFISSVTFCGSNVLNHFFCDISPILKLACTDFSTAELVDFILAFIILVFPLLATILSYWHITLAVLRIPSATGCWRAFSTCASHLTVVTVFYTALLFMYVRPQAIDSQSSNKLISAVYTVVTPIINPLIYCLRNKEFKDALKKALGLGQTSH
Outline: as §1

[5] = test system: OR6B2 R122C C179R
Outline: as §1

[6] = molecular target: OR6B3 (Homo sapiens) (UniProt Q8NGW1)
Sequence of OR6B3 (Homo sapiens) (Q8NGW1 whole entry): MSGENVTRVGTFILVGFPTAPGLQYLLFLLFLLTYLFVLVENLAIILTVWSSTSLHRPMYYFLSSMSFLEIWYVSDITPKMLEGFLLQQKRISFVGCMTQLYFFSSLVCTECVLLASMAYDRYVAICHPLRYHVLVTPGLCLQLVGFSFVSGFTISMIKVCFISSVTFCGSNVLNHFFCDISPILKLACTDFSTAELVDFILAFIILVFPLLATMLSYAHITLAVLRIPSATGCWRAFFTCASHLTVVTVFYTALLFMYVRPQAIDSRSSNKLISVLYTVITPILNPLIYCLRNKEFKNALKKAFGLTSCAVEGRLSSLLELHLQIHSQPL
Outline: as §1

[7] = test system: OR6B3 T48I R131C
Outline: as §1

[8] = molecular target: OR6C1 (Homo sapiens) (UniProt Q96RD1)
Sequence of OR6C1 (Homo sapiens) (Q96RD1 whole entry): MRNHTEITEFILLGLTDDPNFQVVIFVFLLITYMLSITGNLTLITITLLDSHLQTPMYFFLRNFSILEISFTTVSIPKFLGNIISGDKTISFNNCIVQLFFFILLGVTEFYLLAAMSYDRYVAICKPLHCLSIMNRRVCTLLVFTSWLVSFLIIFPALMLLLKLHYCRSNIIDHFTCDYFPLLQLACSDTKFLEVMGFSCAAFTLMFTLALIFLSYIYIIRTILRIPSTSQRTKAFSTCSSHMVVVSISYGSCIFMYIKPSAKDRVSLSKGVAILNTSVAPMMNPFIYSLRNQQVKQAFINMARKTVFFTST
Outline: as §1

[9] = test system: OR6C1 C130Y H165D V246I
Outline: as §1

[10] = molecular target: OR6C2 (Homo sapiens) (UniProt Q9NZP2)
Sequence of OR6C2 (Homo sapiens) (Q9NZP2 whole entry): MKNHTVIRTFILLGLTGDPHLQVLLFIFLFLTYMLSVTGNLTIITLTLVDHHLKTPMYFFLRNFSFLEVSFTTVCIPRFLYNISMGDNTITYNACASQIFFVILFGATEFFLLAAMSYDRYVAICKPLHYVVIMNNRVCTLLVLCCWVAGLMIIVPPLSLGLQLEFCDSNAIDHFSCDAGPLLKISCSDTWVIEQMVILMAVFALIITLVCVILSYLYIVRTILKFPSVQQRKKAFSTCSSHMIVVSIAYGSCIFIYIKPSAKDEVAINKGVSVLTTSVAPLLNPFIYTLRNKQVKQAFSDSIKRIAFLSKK
Outline: as §1

[11] = molecular target: OR6C3 (Homo sapiens) (UniProt Q9NZP0)
Sequence of OR6C3 (Homo sapiens) (Q9NZP0 whole entry): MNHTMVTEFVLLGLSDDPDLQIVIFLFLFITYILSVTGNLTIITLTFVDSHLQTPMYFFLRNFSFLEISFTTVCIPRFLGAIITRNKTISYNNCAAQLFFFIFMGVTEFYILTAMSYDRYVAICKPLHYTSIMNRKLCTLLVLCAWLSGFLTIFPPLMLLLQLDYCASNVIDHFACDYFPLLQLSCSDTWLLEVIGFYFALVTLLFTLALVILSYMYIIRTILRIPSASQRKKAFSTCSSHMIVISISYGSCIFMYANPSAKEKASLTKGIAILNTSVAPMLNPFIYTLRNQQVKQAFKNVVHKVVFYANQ
Outline: as §1

[12] = molecular target: OR6C4 (Homo sapiens) (UniProt Q8NGE1)
Sequence of OR6C4 (Homo sapiens) (Q8NGE1 whole entry): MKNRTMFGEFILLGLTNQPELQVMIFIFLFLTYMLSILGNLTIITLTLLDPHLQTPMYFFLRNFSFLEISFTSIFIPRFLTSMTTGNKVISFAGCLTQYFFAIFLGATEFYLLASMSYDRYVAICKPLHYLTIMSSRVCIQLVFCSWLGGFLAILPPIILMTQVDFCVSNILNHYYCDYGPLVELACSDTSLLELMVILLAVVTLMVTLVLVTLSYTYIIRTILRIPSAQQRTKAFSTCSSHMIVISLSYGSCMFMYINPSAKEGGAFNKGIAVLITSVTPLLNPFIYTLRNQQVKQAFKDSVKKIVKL
Outline: as §1

[13] = test system: OR6C4
Sequence of OR6C4 (as listed by the source): as the sequence (Q8NGE1 whole entry) above, with I37V counted along it
Outline: as §1

[14] = molecular target: OR6C6 (Homo sapiens) (UniProt A6NF89)
Sequence of OR6C6 (Homo sapiens) (A6NF89 whole entry): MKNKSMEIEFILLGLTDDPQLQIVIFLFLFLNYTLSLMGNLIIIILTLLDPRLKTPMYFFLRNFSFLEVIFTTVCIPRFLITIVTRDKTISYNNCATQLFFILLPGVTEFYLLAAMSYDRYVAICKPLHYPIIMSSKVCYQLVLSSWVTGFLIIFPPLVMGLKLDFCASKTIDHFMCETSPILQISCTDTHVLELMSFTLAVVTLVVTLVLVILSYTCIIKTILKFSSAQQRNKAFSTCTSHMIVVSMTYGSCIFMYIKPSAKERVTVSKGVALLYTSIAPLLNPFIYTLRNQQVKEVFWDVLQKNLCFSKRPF
Outline: as §1

[15] = test system: OR6C6 M6I
Sequence of OR6C6 M6I (as listed by the source): as the sequence (A6NF89 whole entry) above, with M6I counted along it
Outline: as §1

[16] = molecular target: OR6C65 (Homo sapiens) (UniProt A6NJZ3)
Sequence of OR6C65 (Homo sapiens) (A6NJZ3 whole entry): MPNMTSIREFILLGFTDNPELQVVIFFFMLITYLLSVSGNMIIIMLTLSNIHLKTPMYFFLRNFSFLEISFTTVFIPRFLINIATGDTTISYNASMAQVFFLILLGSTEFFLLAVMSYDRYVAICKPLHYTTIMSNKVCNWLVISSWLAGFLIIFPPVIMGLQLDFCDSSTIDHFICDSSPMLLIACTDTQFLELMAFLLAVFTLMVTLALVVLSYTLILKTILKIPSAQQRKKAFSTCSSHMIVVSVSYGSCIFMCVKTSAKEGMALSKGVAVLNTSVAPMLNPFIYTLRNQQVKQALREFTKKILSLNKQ
Outline: as §1

[17] = molecular target: OR6C68 (Homo sapiens) (UniProt A6NDL8)
Sequence of OR6C68 (Homo sapiens) (A6NDL8 whole entry): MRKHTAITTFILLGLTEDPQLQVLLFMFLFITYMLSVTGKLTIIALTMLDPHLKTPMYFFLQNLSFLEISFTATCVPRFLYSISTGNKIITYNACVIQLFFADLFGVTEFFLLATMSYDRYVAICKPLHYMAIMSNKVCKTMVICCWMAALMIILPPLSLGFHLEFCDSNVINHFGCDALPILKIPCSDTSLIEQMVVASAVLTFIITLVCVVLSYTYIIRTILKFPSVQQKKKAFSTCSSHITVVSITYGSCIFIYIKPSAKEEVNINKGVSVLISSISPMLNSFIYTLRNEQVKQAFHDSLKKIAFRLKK
Outline: as §1

[18] = molecular target: OR6C70 (Homo sapiens) (UniProt A6NIJ9)
Sequence of OR6C70 (Homo sapiens) (A6NIJ9 whole entry): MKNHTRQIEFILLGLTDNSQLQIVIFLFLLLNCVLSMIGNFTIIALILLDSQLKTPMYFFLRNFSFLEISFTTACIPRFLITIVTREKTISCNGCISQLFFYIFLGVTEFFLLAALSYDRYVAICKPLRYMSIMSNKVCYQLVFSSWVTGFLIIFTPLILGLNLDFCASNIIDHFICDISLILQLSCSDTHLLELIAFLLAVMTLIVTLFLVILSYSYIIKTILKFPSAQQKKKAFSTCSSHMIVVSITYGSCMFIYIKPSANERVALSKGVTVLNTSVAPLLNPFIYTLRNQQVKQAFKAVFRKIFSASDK
Outline: as §1

[19] = molecular target: OR6C74 (Homo sapiens) (UniProt A6NCV1)
Sequence of OR6C74 (Homo sapiens) (A6NCV1 whole entry): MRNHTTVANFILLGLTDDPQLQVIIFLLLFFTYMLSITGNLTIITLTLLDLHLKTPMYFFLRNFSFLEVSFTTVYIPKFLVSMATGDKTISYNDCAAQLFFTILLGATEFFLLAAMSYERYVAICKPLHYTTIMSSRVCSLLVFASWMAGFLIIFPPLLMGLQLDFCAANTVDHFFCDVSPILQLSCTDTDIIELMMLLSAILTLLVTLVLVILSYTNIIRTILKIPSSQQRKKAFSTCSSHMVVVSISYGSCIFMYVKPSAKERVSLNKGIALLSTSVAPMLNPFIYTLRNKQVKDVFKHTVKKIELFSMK
Outline: as §1

[20] = molecular target: OR6C75 (Homo sapiens) (UniProt A6NL08)
Sequence of OR6C75 (Homo sapiens) (A6NL08 whole entry): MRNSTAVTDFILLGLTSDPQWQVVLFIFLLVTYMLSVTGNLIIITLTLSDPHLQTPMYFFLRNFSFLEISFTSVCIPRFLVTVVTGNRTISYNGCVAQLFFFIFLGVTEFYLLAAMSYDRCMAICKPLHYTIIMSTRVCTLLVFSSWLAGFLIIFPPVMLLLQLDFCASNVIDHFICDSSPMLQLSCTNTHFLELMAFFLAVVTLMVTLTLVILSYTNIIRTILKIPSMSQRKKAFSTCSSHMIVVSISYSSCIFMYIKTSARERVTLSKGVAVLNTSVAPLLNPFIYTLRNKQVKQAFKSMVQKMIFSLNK
Outline: as §1

Measured: odorant receptor agonist call;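 further: active if original authors judged signal statistically different from baseline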

Sequence of OR6A2 (Homo sapiens) (O95222 whole entry): as the sequence (as listed by the source, stated change not applied) above, with V50I counted along it

C=CCOC(=O)Cc1ccccc1
inactive: [1] | [2] | [3] | [4] | [5] | [6] | [7] | [8] | [9] | [10] | [11] | [12] | [13] | [14] | [15] | [16] | [17] | [18] | [19] | [20]

Cc1c([N+](=O)[O-])c(C)c([N+](=O)[O-])c(C(C)(C)C)c1[N+](=O)[O-]
inactive: [1] | [3] | [4] | [6] | [8] | [10] | [11] | [12] | [14] | [16] | [17] | [18] | [19] | [20]
